{"source": "paper PMC6753381", "about": "(Cell reports, 2019)", "key": {"[1]": {"tested_on": "Ca45 2+ uptake in 3T3-L1 adipocytes", "assay": "Ca45 2+ uptake assay in 3T3-L1 adipocytes", "assay_type": "cell-based, mouse", "settings": "differentiated 3T3-L1 adipocytes, 3 min, pH 7.4, 37°C; ISO 100 nM", "procedure,_shortened": "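Differentiated adipocytes were washed twice, 15 min apart, at 37°C in 150 mM NaCl, 5 mM KCl, 2 mM CaCl2 and 10 mM HEPES, pH 7.4. They were then incubated 3 min in Ca-free buffer with 2 μCi 45Ca2+, peptide at several concentrations and isoproterenol 100 nM. Stop with ice-cold Ca-free buffer containing 2 mM EGTA and 1 mM LaCl3, then three washes. Lysis in 0.1% Triton X-100; scintillation counting, cpm/well.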"}, "3T3-L1 adipocytes": {"tested_on": "3T3-L1 adipocytes", "assay": "Lipolysis", "assay_type": "cell-based, mouse", "settings": "1 h pretreatment, ISO 50 nM, no TLQP-21", "procedure,_shortened": "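Adipocytes serum-starved 3 h in KRH buffer (HEPES 10 mM, CaCl2 2.2 mM, glucose 5.4 mM) with 1% fatty-acid-free BSA, then treated in KRH with 4% BSA. Inhibitors given as 1 h pretreatment (SKF-96365 dose series; AnC0A4 or KN-62 1 μM) before isoproterenol 50 nM. Medium heat-inactivated 60°C for 20 min. Free glycerol read colorimetrically at 540 nm, normalized to Bradford protein, fold over control.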"}, "[Ca2+]i in 3T3-L1 cells": {"tested_on": "[Ca2+]i in 3T3-L1 cells", "assay": "Fluo-4 intracellular calcium in 3T3-L1 cells", "assay_type": "cell-based, mouse", "settings": "SKF-96365 20 μM; for effect of inhibitor on TLQP-21-induced [Ca2+]i increase: TLQP-21 10 μM", "procedure,_shortened": "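Cells plated at 60% confluency on collagen-coated slides. Next day, loaded 30 min in HBSS with 2.5 μM Fluo-4 AM, washed 30 min, imaged live at 20X every second for 3 min. Agents added at 30 s; HBSS negative, ionomycin and UTP positive controls. Per-cell AUC over first 60 s, background-subtracted, basal-normalized, control-normalized, scaled 0–1; 8–50 cells, 2 experiments.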"}, "[2]": {"biological_target": "T1, m*C3aR1 (murinized hC3aR1) (Homo sapiens, UniProt Q16581, C420S/L413V/S400L/V103I/V419M)", "T1 sequence (Q16581 1-482 V103I/S400L/L413V/V419M/C420S)": "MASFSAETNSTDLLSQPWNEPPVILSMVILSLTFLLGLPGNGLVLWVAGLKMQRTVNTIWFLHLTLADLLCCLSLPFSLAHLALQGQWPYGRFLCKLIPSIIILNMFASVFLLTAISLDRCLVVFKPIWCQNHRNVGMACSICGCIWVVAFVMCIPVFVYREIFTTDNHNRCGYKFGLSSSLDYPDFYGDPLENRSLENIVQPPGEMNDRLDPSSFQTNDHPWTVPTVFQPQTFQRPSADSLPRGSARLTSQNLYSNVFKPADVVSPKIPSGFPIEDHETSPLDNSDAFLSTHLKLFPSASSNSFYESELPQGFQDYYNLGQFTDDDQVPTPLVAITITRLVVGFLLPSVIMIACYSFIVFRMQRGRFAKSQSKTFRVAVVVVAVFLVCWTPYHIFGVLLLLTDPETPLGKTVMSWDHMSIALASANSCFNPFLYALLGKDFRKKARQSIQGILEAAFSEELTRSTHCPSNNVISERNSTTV", "assay": "Tango β-arrestin recruitment assay, murinized hC3aR1", "assay_type": "cell-based", "settings": "ratio of EC50 hC3aR1 / m*C3aR1"}, "[3]": {"tested_on": "C3aR1 R161A, R340A and D417A mutants", "settings": "R340A, and D417A mutations, ref Sun et al., 1999; cited from earlier work"}, "C3aR1": {"tested_on": "C3aR1", "settings": "cited from earlier work"}}, "note": "“Also recorded” adds a separate entry of the source. Counter-ions that a name gives are not always drawn."}
{"compound": "CC(C)NCC(O)c1ccc(O)c(O)c1", "note": "(centres unmarked) [ISO, Isoproterenol hydrochloride]", "values": [{"measurement": "Ca45 2+ uptake from the medium", "setting": "[1]", "value": "did not increase Ca45^2+ uptake under our experimental conditions and did not potentiate TLQP-21-mediated effects; also recorded: does not modify TLQP-21-induced Ca45^2+ uptake from the medium"}]}
{"compound": "CN([C@@H](Cc1ccc(OS(=O)(=O)c2cccc3cnccc23)cc1)C(=O)N1CCN(c2ccccc2)CC1)S(=O)(=O)c1cccc2cnccc12", "note": "[KN-62]", "values": [{"measurement": "effect of inhibitor on basal or ISO-induced lipolysis", "setting": "3T3-L1 adipocytes", "value": "without affecting basal or ISO-induced lipolysis per se"}]}
{"compound": "NC(N)=NCCC[C@H](NC(=O)COCC(c1ccccc1)c1ccccc1)C(=O)O", "note": "[SB290157]", "values": [{"measurement": "effect of inhibitor on TLQP-21-induced [Ca2+]i increase", "setting": "[Ca2+]i in 3T3-L1 cells", "value": "antagonized TLQP-21-mediated calcium influx; also recorded: this effect is antagonized by the C3aR1 antagonist SB290157"}]}
{"compound": "COc1ccc(CCCOC(Cn2ccnc2)c2ccc(OC)cc2)cc1", "note": "(centres unmarked) [SKF-96365]", "values": [{"measurement": "effect of inhibitor on basal or ISO-induced lipolysis", "setting": "3T3-L1 adipocytes", "value": "without affecting basal or ISO-induced lipolysis"}, {"measurement": "basal fluorescence (Fluo-4)", "setting": "[Ca2+]i in 3T3-L1 cells", "value": "mild SKF-96365-induced elevation of basal fluorescence"}, {"measurement": "effect of inhibitor on TLQP-21-induced [Ca2+]i increase", "setting": "[Ca2+]i in 3T3-L1 cells", "value": "TLQP-21-induced increase in [Ca^2+]i, measured by Fluo-4 fluorescence, is blocked; also recorded: blocked the TLQP-21-induced increase in [Ca^2+]i"}]}
{"compound": "C3a63–77: C3aR1 agonist C3a63–77 (LRRQHARASHLGLAR; C3a anaphylatoxin; UniProt P01024 734-748, looked up, fragment)", "values": [{"measurement": "increase in β-arrestin potency at m*C3aR1 versus hC3aR1", "setting": "[2]", "value": 8.5, "unit": "fold"}]}
{"compound": "C3a: 77-amino-acid, full-length C3a; in b45 apparently the C3a63–77 peptide", "values": [{"measurement": "increase in β-arrestin potency at m*C3aR1 versus hC3aR1", "setting": "[2]", "value": 8.5, "unit": "fold"}, {"measurement": "C3a binding affinity to C3aR1 mutants", "setting": "[3]", "value": "complete loss of C3a binding affinity to C3aR1"}]}
{"compound": "HFHHALPPAR", "values": [{"measurement": "biological activity of modified or truncated peptides", "setting": "C3aR1; ref Cero et al., 2014", "value": "only retained minimal biological activity"}]}
{"compound": "RRRHFHHALPPAR", "values": [{"measurement": "biological activity of truncated peptide", "setting": "C3aR1; ref Rivolta et al., 2017", "value": "retains full biological activity"}]}
